Published values of several laboratories.
Each line is one published result; the experiments were not run side by side.

| SMILES | test | system | setting | solubility |
| --- | --- | --- | --- | --- |
| CNS(=O)(=O)c1ccc(Nc2ncc(C(F)(F)F)c([C@H]3CC[C@](C)(O)CC3)n2)c(C)c1 | – | PBS | 2 h, pH 7.4 | 0.4 µM |
| CO[C@H]1C[C@@H]2CC[C@@H](C)[C@@](O)(O2)C(=O)C(=O)N2CCCC[C@H]2C(=O)O[C@H]([C@H](C)C[C@@H]2CC[C@@H](O)[C@H](OC)C2)CC(=O)[C@H](C)/C=C(\C)[C@@H](O)[C@@H](OC)C(=O)[C@H](C)C[C@H](C)/C=C/C=C/C=C/1C | – | aqueous buffer | 18 h, pH 7.4 | 6.03 µM |
| OCc1ccc(-c2nn(Cc3ccccn3)c3ccccc23)o1 | – | aqueous buffer | 6 h, pH 7.4 | > 45 µg/mL |
| c1coc(Nc2ncnc3ccc(-c4cncc(N5CCOCC5)n4)cc23)n1 | – | aqueous buffer | pH 7.4, 25 °C | 19 µM |
| Nc1nc2c(ncn2COCCO)c(=O)[nH]1 | shake flask | water | 24 h | 1770 µg/mL |
| c1cc(-c2ccc3ncnc(Nc4ncco4)c3c2)cc(N2CC3CCC(C2)O3)c1 | – | aqueous buffer | pH 7.4, 25 °C | 0.4 µM |
| NCc1ccc(-c2nn(Cc3ccccc3)c3ccccc23)o1 | – | aqueous buffer | 6 h, pH 7.4 | > 45 µg/mL |
| CCOc1ccc(Nc2c3c(nc4ccccc24)CCC3)cc1 | – | simulated gastric fluid | 30 min, pH 2, acidic | > 100 µg/mL |
| Cc1cc(-c2ccnc3[nH]cc(F)c23)cc(F)c1[C@@]1(O)[C@H](C)CN(C(=O)CN)C[C@@H]1C | – | aqueous buffer | – | 11.9 µg/mL |
| O=c1c2ccc(OCc3ccc(OC(F)(F)F)cc3)cc2[nH]c2cc(Cl)cc(F)c12 | absorbance | aqueous buffer | 90 min, pH 7.4 | < 3.12 µM |
| CNS(=O)(=O)c1ccc(Nc2ncc(C(F)(F)F)c(N3CCC[C@](C)(O)C3)n2)c(C)c1 | – | FaSSIF | 2 h | 194 µM |
| COc1cccc(Cn2nc(-c3ccc(CO)o3)c3ccccc32)c1 | – | aqueous buffer | 6 h, pH 7.4 | 1 µg/mL |
| CC(C)N(c1ccc(C#N)cc1)c1ccc(NC(=O)CN(C)c2ccccc2N2CCCC2=O)cn1 | – | PBS | pH 7.4 | 40 µM |
| O=C1COc2ccc(-c3cccc(Cl)c3)cc2N1Cc1noc(C2CCC2)n1 | – | PBS | 8 h, pH 7.4 | 100 µM |
| COc1cnccc1Cn1nc(-c2ccc(CO)o2)c2ccccc21 | – | aqueous buffer | 6 h, pH 7.4 | > 33 µg/mL |
| Oc1ccc(/C=C/c2cc(O)cc(O)c2)cc1 | HPLC | aqueous buffer | 24 h, pH 6.8 | 79.5 µg/mL |
| CCN(c1ccc(C)cc1)c1ccc(NC(=O)CN(C)c2ccccc2N2CCCC2=O)cn1 | – | PBS | pH 7.4 | 3.4 µM |
| COc1ccc(Cn2cc(CO[C@@H]3O[C@H]4[C@H](OC[C@H]4O)[C@H]3O)nn2)cc1 | – | PBS | pH 7.4 | 198 µM |
| CCOC(=O)C1=C(CN2CCOCC2)NC(c2nccs2)=NC1c1ccc(F)cc1Br (centres unmarked) | HPLC | aqueous buffer | pH 7.4 | < 1 µg/mL |
| CCN(CC)CCOc1ccc2c(=O)c3c([nH]c2c1)CCCC3 | absorbance | aqueous buffer | 90 min, pH 7.4 | > 500 µM |
| c1cc(-c2ccc3ncnc(Nc4ncco4)c3c2)nc(N2C[C@H]3C[C@@H]2CO3)n1 | – | aqueous buffer | pH 7.4, 25 °C | 48 µM |
| OCc1ccc(-c2nn(Cc3ccccc3)c3ccccc23)o1 | – | aqueous buffer | 6 h, pH 7.4 | 3 µg/mL |

| SMILES | test | system | setting | solubility |
| --- | --- | --- | --- | --- |
| c1cc(-c2ccc3ncnc(Nc4ncco4)c3c2)cc(N2CC3(COC3)C2)c1 | – | aqueous buffer | pH 7.4, 25 °C | 3 µM |
| COc1ccccc1Cn1nc(-c2ccc(CO)o2)c2ccccc21 | – | aqueous buffer | 6 h, pH 7.4 | 1 µg/mL |
| CCCN(CCC)CCNc1ccc2c(=O)c3c([nH]c2c1)CCCC3 | absorbance | aqueous buffer | 90 min, pH 7.4 | > 500 µM |
| Cc1ccccc1CN1C(=O)C2=C(CCN(Cc3ccccc3)C2)N2CCN=C12 | shake flask | aqueous buffer | pH 4 | 92100 µg/mL |
| CN1CCN(c2cccc(-c3ccc4ncnc(Nc5ccc(Cl)c(C(F)(F)F)c5)c4c3)c2)CC1 | – | aqueous buffer | pH 7.4, 25 °C | < 1.4 µM |
| Cc1ccc(N(c2ccc(NC(=O)CN(C)c3ccccc3N3CCCC3=O)cc2)C(C)C)cc1 | – | PBS | pH 7.4 | < 2.5 µM |
| CC(C)(C(=O)O)[C@H](NC(=O)Cc1cccc(I)c1)c1ccc2oc(=O)[nH]c2c1 | – | aqueous buffer | pH 6.8 | > 700 µM |
| O=C(O)c1cc(-c2ccc(-n3ccnn3)cc2)cc(-n2cc(-c3ccc(C(F)(F)F)cc3)nn2)c1 | – | aqueous buffer | pH 7.4 | 7.6 µg/mL |
| OCc1ccc(-c2nn(Cc3cccnc3)c3cccnc23)o1 | – | aqueous buffer | 6 h, pH 7.4 | > 30 µg/mL |
| CN1CCN(c2cccc(-c3ccc4ncnc(Nc5ccc([N+](=O)[O-])c(C(F)(F)F)c5)c4c3)c2)CC1 | – | aqueous buffer | pH 7.4, 25 °C | 2 µM |
| Cn1cc(-c2ccc3ccn(CC(=O)Nc4ccccc4Cl)c3c2)c(C(F)(F)F)n1 | – | PBS | pH 7.4 | < 2.7 µM |
| Cc1ccc(N(C)c2ccc(NC(=O)CN(C)c3ccccc3N3CCCC3=O)cc2)cc1 | – | PBS | pH 7.4 | 7.2 µM |
| O=C(Nc1ccc(OC(F)(F)F)cc1)N[C@H]1CC[C@H](Oc2ccc(C(=O)O)cc2)CC1 | – | simulated gastric fluid | 30 min, pH 1, 37 °C, acidic | 0.0005 µg/mL |
| CN(C)CCOc1ccc2c(=O)c3c([nH]c2c1)CCCC3 | absorbance | aqueous buffer | 90 min, pH 7.4 | > 500 µM |
| CNS(=O)(=O)c1ccc(Nc2ncc(C(F)(F)F)c(N3CCC(C)(O)CC3)n2)c(C)c1 | – | PBS | 2 h, pH 7.4 | 2.7 µM |
| O=C(CCCCCCC(=O)Nc1ccccc1)NO | – | water | – | 720 µg/mL |
| Cc1ccc(N(C)c2ccc(NC(=O)CN(C)c3ccccc3N3CCCC3=O)cn2)cc1 | – | PBS | pH 7.4 | 44 µM |
| CCOC(=O)C1=C(CN2CCC[C@@H]2C(=O)Nc2ccc(B(O)O)cc2)NC(c2nccs2)=N[C@H]1c1ccc(F)cc1Br | HPLC | aqueous buffer | pH 2 | 257 µg/mL |
| CN(c1ncco1)c1ncnc2ccc(-c3cccc(N4CCOCC4)c3)cc12 | – | aqueous buffer | pH 7.4, 25 °C | 802 µM |
| Cc1ccc(Nc2cnnc3ccc(-c4ccc(N5CCCN(C)CC5)cc4)cc23)cn1 | – | aqueous buffer | pH 7.4, 25 °C | 82 µM |
| O=[N+]([O-])c1ccc(Nc2ncnc3ccc(-c4cccc(N5CCOCC5)c4)cc23)cc1C(F)(F)F | – | aqueous buffer | pH 7.4, 25 °C | < 0.4 µM |
| CCN(CC)CCCOc1ccc2c(=O)c3c([nH]c2c1)CCCC3 | absorbance | aqueous buffer | 90 min, pH 7.4 | > 500 µM |
